ChEMBL document CHEMBL3763021 (Eur J Med Chem, 2016)

Key:
LS174T [1] = assay: Antitumor activity against human LS174T cells xenografted in BALB/C mouse assessed as tumor weight inhibition at 75 mg/kg, bid administered for 10 days measured twice per week; format: functional; conditions: 240 h, read-out: TGI
In short: (§1)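 Male BALB/c nude mice, 18–20 g, kept under SPF conditions. LS-174T cells at 2.5×10^7 cells/mL were injected s.c. into the right flank, and tumors were grown to about 100 mm3. Mice were randomized, n=6 treated and n=9 vehicle. Oral dosing ran qd or bid for 10 days; vehicle controls got the same volume of solvent. Tumor volume = length×width²/2, measured twice weekly. IR = (control − treated)/control for tumor weight or volume at day 10.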

[2] = Inhibition of Sonic-induced hedgehog signalling in mouse NIH3T3 cells after 48 hrs by Gli-luciferase reporter assay; format: cell-based; conditions: NIH3T3, 48 h
In short: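 NIH3T3 cells stably carrying a Gli-luciferase reporter were kept in DMEM with 10% FBS and 1 µg/mL puromycin, then seeded at 2×10^4 cells/well overnight at 37 °C. Compounds at 0.05–300 nM (8 concentrations) were added in medium with 0.5% FBS and 0.7 µg/mL Sonic Hh agonist, n=4 wells, for 48 h. Readout was the Firefly/Renilla luciferase ratio in lysates.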

[3] = Cmax in Sprague-Dawley rat at 1 mg/kg, iv by LC/MS/MS analysis; format: ADME, organism-based; design: dose 1 mg/kg, route intravenous; conditions: in vivo
In short: (§2)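 Male SD rats, 180–240 g, 3 per compound; single dose of 1 mg/kg iv or 5 mg/kg po, dosing volume 5 mL/kg. Blood was sampled from 2 min to 24 h and centrifuged at 4 °C. Plasma underwent protein precipitation, then LC/MS/MS in SRM mode with an internal standard. Parameters were derived by noncompartmental analysis.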

[4] = Cmax in Sprague-Dawley rat at 5 mg/kg, po by LC/MS/MS analysis; format: ADME, organism-based; design: dose 5 mg/kg, route oral; conditions: in vivo; in short: as §2
[5] = AUC (0 to t) in Sprague-Dawley rat at 1 mg/kg, iv by LC/MS/MS analysis; format: ADME, organism-based; conditions: in vivo
In short: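 Male SD rats, 3 per compound, 180–240 g, single iv dose at 1 mg/kg, dosing volume 5 mL/kg. Blood sampled at 2, 5, 15, 30 min and 1, 2, 4, 6, 8, 10, 24 h, then centrifuged at 4 °C. Plasma protein-precipitated and analysed by LC/MS/MS in SRM mode with internal standard. AUC(0-t) obtained by noncompartmental analysis.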

[6] = AUC (0 to t) in Sprague-Dawley rat at 5 mg/kg, po by LC/MS/MS analysis; format: ADME, organism-based; conditions: in vivo; in short: as §2
[7] = Apparent volume of distribution in Sprague-Dawley rat at 1 mg/kg, iv by LC/MS/MS analysis; conditions: in vivo
Rattus norvegicus = assay: Apparent volume of distribution in Sprague-Dawley rat at 5 mg/kg, po by LC/MS/MS analysis; conditions: in vivo
[8] = Clearance in Sprague-Dawley rat at 1 mg/kg, iv by LC/MS/MS analysis; format: ADME, organism-based; conditions: in vivo; in short: as §2
[9] = Clearance in Sprague-Dawley rat at 5 mg/kg, po by LC/MS/MS analysis; format: ADME, organism-based; conditions: in vivo; in short: as §2
[10] = Mean resident time (0 to t) in Sprague-Dawley rat at 1 mg/kg, iv by LC/MS/MS analysis; format: ADME, organism-based; conditions: in vivo; in short: as §2
[11] = Mean resident time (0 to t) in Sprague-Dawley rat at 5 mg/kg, po by LC/MS/MS analysis; format: ADME, organism-based; conditions: in vivo; in short: as §2
[12] = Half life in Sprague-Dawley rat at 1 mg/kg, iv by LC/MS/MS analysis; format: ADME, organism-based; conditions: in vivo; in short: as §2
[13] = Half life in Sprague-Dawley rat at 5 mg/kg, po by LC/MS/MS analysis; format: ADME, organism-based; conditions: in vivo; in short: as §2
[14] = Oral bioavailability in Sprague-Dawley rat at 5 mg/kg; format: ADME, organism-based; conditions: in vivo; in short: as §2
LS174T [15] = assay: Antiproliferative activity against human LS174T cells after 72 hrs by CellTiter-Glo luminescent cell viability assay; format: functional, cell-based
In short: (§3)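 Cells were grown in DMEM with 10% FBS, seeded at a density suited to each line, and left 24 h at 37 °C. Compounds were prepared in DMSO, diluted in medium over a concentration series starting at 100 µM, and applied for 72 h. CellTiter-Glo reagent was added for 30 min at room temperature before reading luminescence. IC50 came from four-parameter curve fitting.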

[16] = Antiproliferative activity against human PC3 cells after 72 hrs by CellTiter-Glo luminescent cell viability assay; format: functional, cell-based; conditions: PC-3, 72 h; in short: as §3
[17] = Antiproliferative activity against human BxPC3 cells after 72 hrs by CellTiter-Glo luminescent cell viability assay; format: functional, cell-based; conditions: BXPC-3, 72 h; in short: as §3
LS174T [18] = assay: Antitumor activity against human LS174T cells xenografted in BALB/C mouse assessed as tumor weight inhibition at 18.75 mg/kg, bid administered for 10 days measured twice per week; format: functional; conditions: 240 h, read-out: TGI; in short: as §1
LS174T [19] = assay: Antitumor activity against human LS174T cells xenografted in BALB/C mouse assessed as tumor weight inhibition at 37.5 mg/kg, bid administered for 10 days measured twice per week; format: functional; conditions: 240 h, read-out: TGI; in short: as §1
Mus musculus [20] = assay: Toxicity in BALB/C mouse xenografted with human LS174T cells assessed as mortality at 18.75 to 75 mg/kg, bid administered for 10 days; format: organism-based; conditions: in vivo, 240 h
In short: (§4)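 Male BALB/C nude mice (18–20 g) kept under SPF conditions. LS-174T cells at 2.5×10^7 cells/mL injected subcutaneously into the right flank. Once tumors reached about 100 mm3, mice were randomized to groups of 6 (vehicle group n = 9) and dosed orally once or twice daily for 10 days. Controls received solvent. Body weight and tumor volume were measured twice weekly and deaths recorded.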

Mus musculus [21] = assay: Toxicity in BALB/C mouse xenografted with human LS174T cells assessed as loss of body weight at 18.75 to 75 mg/kg, bid administered for 10 days measured twice per week; format: organism-based; conditions: in vivo, 240 h; in short: as §4
LS174T [22] = assay: Antitumor activity against human LS174T cells xenografted in BALB/C mouse assessed as tumor volume inhibition at 75 mg/kg, bid administered for 10 days measured twice per week; conditions: 240 h, read-out: TGI
LS174T [23] = assay: Antitumor activity against human LS174T cells xenografted in BALB/C mouse assessed as tumor volume inhibition at 18.75 mg/kg, bid administered for 10 days measured twice per week; format: functional; conditions: 240 h, read-out: TGI; in short: as §1
LS174T [24] = assay: Antitumor activity against human LS174T cells xenografted in BALB/C mouse assessed as tumor volume inhibition at 37.5 mg/kg, bid administered for 10 days measured twice per week; format: functional; conditions: 240 h, read-out: TGI; in short: as §1
LS174T [25] = assay: Potency index, ratio of GDC-0449 IC50 to compound IC50 for human LS174T cells; format: functional
PC-3 = assay: Potency index, ratio of GDC-0449 IC50 to compound IC50 for human PC3 cells; format: functional
BXPC-3 = assay: Potency index, ratio of GDC-0449 IC50 to compound IC50 for human BxPC3 cells; format: functional

Cc1ccc(CN2CCOCC2)cc1NC(=O)c1ccc(Nc2ncc(F)c(-c3ccc(OC(F)(F)F)cc3)n2)cc1 gave an inhibition in vivo at 75 mg/kg (LS174T [1]) of 14.4%, an IC50 [2] of 0.00103 µM and a Cmax [3] of 1010 ng/mL. It also gave a Cmax [4] of 494 ng/mL, an AUC(0-t) [5] of 2030 ng·h/mL and an AUC(0-t) [6] of 4720 ng·h/mL. For the same compound, the Vd [7] was 4.67 L/kg, the “Vd(app)” value (Rattus norvegicus) was 12.03324 L/kg and the clearance [8] was 7.75 mL/min/kg. For the same compound, the CL/F [9] was 15.5 mL/min/kg, the MRT last [10] was 4.85 h and the MRT last [11] was 7.42 h. The half-life [12] was 6.98 h, the half-life [13] was 9.08 h and the bioavailability [14] was 37.2%. For the same compound, the IC50 (LS174T [15]) was 9.1 µM, the IC50 [16] was 11.6 µM and the IC50 [17] was 14.5 µM. For the same compound, the inhibition in vivo at 18.75 mg/kg (LS174T [18]) was 18.4%, the inhibition in vivo at 37.5 mg/kg (LS174T [19]) was 17.3% and the Activity (Mus musculus [20]) was “Non-toxic”. For the same compound, the Activity (Mus musculus [21]) was “Non-toxic”, the inhibition in vivo at 75 mg/kg (LS174T [22]) was 33.1% and the inhibition in vivo at 18.75 mg/kg (LS174T [23]) was 34%. It also gave an inhibition in vivo at 37.5 mg/kg (LS174T [24]) of 34.9%, a Ratio IC50 (LS174T [25]) of 5 and a Ratio IC50 (PC-3) of 5.8. For the same compound, the “Ratio IC50” value (BXPC-3) was 3.
